Test system: MS2 coat protein
Assay: apparent Kd, MS2 coat protein; higher = weaker binding; RNA-MaP array; theophylline 2 mM where present
Summary of the method: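 Stalled E. coli RNA polymerase transcribed each design on Illumina sequencing-chip clusters. The clusters were titrated with SNAP-549-labelled MS2 coat protein, starting at 0.7 or 1.5 nM and doubling up to 3 µM, first without ligand and then with constant ligand, in 100 mM Tris-HCl pH 7.5, 80 mM KCl, 4 mM MgCl2, BSA, DTT, yeast tRNA and Tween-20. Green signal was normalised to red-channel RNA signal and to the control-cluster median Fmax. The apparent Kd is the median of filtered binding-curve fits made for each cluster.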

[1] = designed as: OFF switch for theophylline, no ligand
[2] = ligand present: theophylline, designed as: OFF switch for theophylline
[3] = designed as: ON switch for theophylline, no ligand
[4] = ligand present: theophylline, designed as: ON switch for theophylline

Sequence | apparent Kd [1] [nM] | apparent Kd [2] [nM] | apparent Kd [3] [nM] | apparent Kd [4] [nM]
AUUAUCAUGGUCAUAUAUAUAUCUUCAGAUACCAGACUAUAUUAAGUCCCUUGGCAGCUGUUACAUGAGGAUCACCCAUGUUAUA | 172 | 43.5 | – | –
ACAUGAGGAUCACCCAUGUGGCGACUUGAUACCAGACCCGCACUAGUCCCUUGGCAGCAACUACGUGUGGGACACCCAUGUGAAG | 20.8 | 33.7 | – | –
CAUGAAGUAACUGAUACCAGUGUACACAUGAGGAUCACCCAUGUGUUGGGUUUUGUUGUACACCCUUGGCAGCAGAAUCUUUAUG | 56.6 | 100 | – | –
AAUAACAUGAGGAUCACCCAUGUAAAAGAUACCAGAUGCAUGAUGAUCCCUUGGCAGCUUAAACGCGAUUGGAAACAAUCGCGAA | – | – | 27.6 | 148
AUCGCACCUGGUGAUACCAGCGUUUGCUCGUGACAUGAGGAUCACCCAUGUGGCCAGUGAUGCCCUUGGCAGCAUGGUCGGUGCA | – | – | 230 | 177
UCGUGUAUAACGGAUACCAGUGAGAAGGAUACAUGAGGAUCACCCAUGUGAGUUGAUCCACACCCUUGGCAGCUGUAUAUAUCUA | – | – | 194 | 1100
UUCUGGUCCCGUGAUACCAGAGACAUGAGGAUCACCCAUGUACAUGAGGAUCACCCAUGUUUCCCUUGGCAGCACUGUAGGGAGC | 196 | 1220 | – | –
AAGGUGAUCCCAGAUACCAGCUUAACAUGAGGAUCACCCAUGUUUGGGACGAAAGUCCCGGGCCCUUGGCAGCUGGGUUGCCAAG | – | – | 196 | 131
UGACAUUGCUGCGAUACCAGACAUGAGGAUCACCCAUGUACCAAGGUAAGAAAAUAACAUGUCCCUUGGCAGCGCAGCAAUGUCU | 14.9 | 284 | – | –
AAGGUGAUCCGUGAUACCAGCUCAACAUGAGGAUCACCCAUGUAAGCCUGGAAACAGGCGAGCCCUUGGCAGCACGGUAAUAAUA | – | – | 11.9 | 13.8
GCCCUUGGCAGCGAUACCAGCCAAAAUUAAAAUAAACCUCUACAUGAGGAUCACCCAUGUGGCCCUUGGCAGCGAUACCAGCAAA | 49.7 | 76.4 | – | –
UCACAUGAGGAUCACCCAUGUACAGGCGAUACCAGCCGUACAUUGGGCCCUUGGCAGCGCACCGAGACCUUUAUAAGCACCUCGG | – | – | 29.5 | 192
CAUGAAGUAACUGAUACCAGUGUACUGACAUGAGGAUCACCCAUGUUGGGUUUUGUUGUACACCCUUGGCAGCAGAAUCUUUAUG | 69.1 | 110 | – | –
AUAGUCUUGAGUGAUACCAGACUACAUGAGGAUCACCCAUGUUUCUUUUGGUUAUCAUGUGUCCCUUGGCAGCACGCAUGUAUAG | 16.4 | 65.8 | – | –
AGCGACAUGCAUGAUACCAGCUACAUGAGGAUCACCCAUGUACGUCAGUAAUGACUGUGUAGCCCUUGGCAGCAUAGAGCAUGUU | 17.4 | 53.6 | – | –
AACAGGGCUUCCACGAAGCCCUAAGGUGAUACCAGCACAUGUAAGUGCCCUUGGCAGCACGGUACAUGAGGAUCACCCAUGUAGA | – | – | 50.3 | 366
AGCAUUGUAACAGAUACCAGACUUUUAAUGCCUCUAAUAACAUGAGGAUCACCCAUGUAUGUCCCUUGGCAGCUGUUAUGAUGCA | 115 | 220 | – | –
AUCGUACCUGAUGAUACCAGCAAUUGCUCGUGACAUGAGGAUCACCCAUGUGACCAGUGAUGCCCUUGGCAGCAUGGUCGGUGCA | – | – | 97.1 | 13.3
AAAAUAAAUAAAACGGGUAACAUGAAGGAUACCAGCCAGGAAACUGGCCCUUGGCAGCCUCUACAUGAGGAUCACCCAUGUCCCG | – | – | 445 | 35.7
ACAUGAGGAUCACCCAUGUGCAGCACGGAUACCAGCGUCCUAGUGCGCCCUUGGCAGCCGGACAUGAGGAUCACCCAUGUGUGGG | 77.6 | 219 | – | –
ACGUCACGUUUACUCGUGGUUUCGAUCGAUACCAGUAGCGAGAGUUACCCUUGGCAGCGACAUGAGGAUCACCCAUGUGCGAAGA | 11.8 | 15.9 | – | –
ACGUCUCGAAAACUCGUAGUAACUAUAGAUACCAGUAGCGAGAGUUACCCUUGGCAGCUACAUGAGGAUCACCCAUGUACGAGGA | 15.6 | 15 | – | –
UUAAGAGGAUAUCAAAUUUGAUUUUGUGAUACCAGAAUAAUUUUAUUCCCUUGGCAGCAUGACAUGAGGAUCACCCAUGUGUCUU | – | – | 37 | 30
AAACAUUGCUCAGAUACCAGACAUGAGGAUCACCCAUGUACCGAGGUACCCGAAAGGAAUGUCCCUUGGCAGCUGAGCAAUGAAA | 12 | 129 | – | –
ACAUGAGGAUCACCCAUGUCUGCCACUGAUACCAGCGGAUGCCAACGCCCUUGGCAGCAGAACAUGAGGAUCACCCAUGUAGGCA | – | – | 319 | 209
